From PubChem
In the library only some 2.6% were active in any assay of this set; here they are far more common.
SR-BI HDL uptake – mouse SR-BI HDL lipid transfer inhibition. 320,000 compounds, 0.96% hits. inhibition, % at 12.5 µM. ldlA[mSR-BI] CHO cells, DiI-HDL uptake fluorescence, 3 h. Q61009. AID 488896;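 active = mean replicate inhibition of at least 70% and a set share of replicates each scoring 70 or more; inconclusive = meets just one of the two criteria; inactive = fails both criteria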;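 note: 0% = median of neutral control wells and 100% = median of positive control wells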
dFosB act-1 – enhances mouse delta FosB homodimer DNA binding; 340,000 compounds, 0.99% hits; activation, % at 25 µM; purified delta FosB, TAMRA-CDK5 oligo fluorescence polarization; percent of positive-control signal above neutral wells; P13346;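 active = mean activation above about 17%, with every replicate also reaching it, limit read from the data, passing the limit was not always enough; inconclusive = only one of the two conditions met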
Target sequence (P13346 whole entry, looked up): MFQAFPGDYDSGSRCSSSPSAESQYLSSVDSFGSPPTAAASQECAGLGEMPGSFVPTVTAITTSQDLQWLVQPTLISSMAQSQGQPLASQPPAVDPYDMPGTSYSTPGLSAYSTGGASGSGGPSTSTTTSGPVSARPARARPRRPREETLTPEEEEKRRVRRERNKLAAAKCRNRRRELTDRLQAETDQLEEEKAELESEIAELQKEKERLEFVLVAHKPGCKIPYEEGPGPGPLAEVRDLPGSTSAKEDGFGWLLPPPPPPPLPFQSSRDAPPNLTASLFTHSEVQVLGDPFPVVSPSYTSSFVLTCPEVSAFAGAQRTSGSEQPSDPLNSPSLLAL
rRNA inh HTS – inhibits bacterial ribosomal RNA function over humanized ribosomes | E. coli WT GFP vs humanized-ribosome RFP mutants, fluorescence, 24 h; active compounds read low; DMSO median 0, no signal -100 | GFP signal change (wild-type ribosome), % (no concentration beside the values) | 350,000 compounds, 1.6% hits;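 active = significant combined selectivity score with lowered wild-type GFP, culture density cut under 30%, mutant RFP and density less affected; inactive = any of these conditions unmet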
PvdQ inh – P. aeruginosa PvdQ acylase inhibition; purified PvdQ acylase, fluorescence plate reader; inhibition, % at 10 µM; 340,000 compounds, 0.063% hits; AID 488965; in the data active = inhibition above about 30%, passing the limit was not always enough; inconclusive = no clear call, values can overlap the other calls;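 note: 0% = vehicle neutral wells and 100% = reference inhibitor wells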
Xi reactivation – X-chromosome reactivation activator | activation, % at 7.58 µM | 360,000 compounds, 0.055% hits | XiGFP mouse fibroblasts, % GFP-positive cells imaging, 3 d; cells co-treated with 5-aza-dC sensitizer; scaled so ellipticine positive control = 100%;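 active = mean normalized replicate activation at least 10% and every replicate at or above 10%; inconclusive = only one of the two criteria met; inactive = mean below 10% and not all replicates reach 10%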;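 note: 0% = median of on-plate neutral control wells and 100% = ellipticine 6 µM median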
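material = 68-5-11 XiGFP fibroblast line | medium = DMEM plus 5-aza-dC sensitizer | schedule = 3 days compound exposure | benchmarks = positive control ellipticine, 6 µM final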
SR-BI uptake up – activators of SR-BI mediated HDL lipid uptake; CHO ldlA[mSR-BI] cells, DiI-HDL uptake fluorescence, 3 h; 100 = double the neutral-control signal; activation, % at 12.5 µM; 320,000 compounds, 0.096% hits; AID 504775;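 active = mean replicate activation of at least 60% and every replicate at or above 60%; inconclusive = mean or all-replicate condition met, but not both; inactive = mean below 60% and not all replicates reaching 60%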;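 note: 0% = median plate neutral-control signal and 100% = twice that signal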
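Assay system: LDL receptor-deficient CHO ldlA cells overexpressing murine SR-BI / Medium: BSA-supplemented, HEPES-buffered Ham's F12, pH 7.4 / Probe or stimulus: DiI-labelled HDL at 10 µg/mL final / Timing: compound with DiI-HDL co-incubation, 3 h at 37 °C / Technique: bottom-read cell fluorescence after medium removal, ex 550/em 595 nm / Measure: HDL uptake via cellular fluorescence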
dFosB act-2 – enhances mouse delta FosB homodimer binding to DNA | shares compounds with dFosB act-1 | purified delta FosB, TAMRA-CDK5 oligo fluorescence polarization; normalised: neutral wells 0, positive control 100 | activation, % at 24.9 µM | 2,400 tested, under 10 active | AID 588690;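 active = highest replicate activation at or above 34% and every replicate reaching that threshold; inconclusive = meets only one of the two criteria; inactive = meets neither criterion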;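 note: higher polarization means more probe DNA bound by delta FosB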
* = called active by the depositor; ? = inconclusive; nt = no result shown.

SMILES	SR-BI HDL uptake	dFosB act-1	rRNA inh HTS	PvdQ inh	Xi reactivation	SR-BI uptake up	dFosB act-2
C[C@@H]1CN([C@H](C)CO)C(=O)c2cc(NC(=O)Nc3ccc(C(F)(F)F)cc3)ccc2O[C@H]1CN(C)Cc1ccc(-c2ccccc2)cc1	nt	nt	3.7	nt	-1.1	nt	nt
O=C(O)c1ccc(CNCc2ccccc2F)cc1	-3.5	9.9	13.4	-13.2	0.0	3.5	nt
COc1ccc(C(=O)NC(=S)Nc2ccc(CN3CCOCC3)cc2)cc1	11.4	-1.0	-3.1	15.1	0.0	-11.4	nt
COc1ccccc1NC(=O)Nc1ccc2c(c1)CCC2	15.5	-1.6	-2.7	-15.4	0.0	nt	nt
CCc1ccccc1Nc1nn2c(=O)c3ccc(C(=O)NCc4ccccn4)cc3nc2s1	4.7	-10.9	3.7	-4.8	0.0	-4.7	nt
CC(CNC(=O)CN1C(=O)CCSc2ccccc21)c1ccccc1 (stereo not given)	-0.7	5.3	-2.2	-10.8	0.1	0.7	nt
Cc1nnc2ccc(-c3cccc(NC(=O)c4ccco4)c3)nn12	nt	-5.4	-10.8	-10.6	-0.1	nt	nt
O=[N+]([O-])c1ccc2c(c1)/C(=N\O)c1ccccc1-2	-13.4	27.1*	-27.7*	-40.1	0.1	13.4	1.6
COc1cccc(CN2CC(C(=O)N3CCSCC3)CCC2=O)c1 (stereo not given)	nt	nt	0.1	nt	-0.2	nt	nt
Cc1ccccc1NC(=O)C1CCN(c2cc(-c3ccccc3)nc3ncnn23)CC1	1.3	24.3*	nt	-11.7	nt	-1.3	-4.6
CCOc1cccc(NC(=O)/C(C#N)=C\c2cn(CC(=O)O)c3ccccc23)c1	nt	-9.5	-29.0	-9.4	0.0	nt	nt
CN(C)C(CNC(=O)c1cc(S(=O)(=O)N2CCOCC2)ccc1Cl)c1cccs1 (stereo not given)	-1.3	0.5	0.9	-12.1	0.0	1.3	nt
Cc1ccc2nc(NC(=O)c3cccs3)sc2c1	33.1	10.4	nt	-3.6	nt	-33.1	nt
COc1cc(OC)cc(C(=O)N[C@H](C(=O)Nc2c(C)n(C)n(-c3ccccc3)c2=O)C(C)C)c1	-2.7	2.0	3.2	-6.8	0.0	2.7	nt
CC(=O)Nc1ccc(C(=O)N/N=C/c2ccccc2OC(=O)c2ccc(Cl)cc2)cc1	52.4	-3.6	nt	0.6	nt	-52.4	nt
CN(C)CCCNC(=S)N(Cc1cccs1)Cc1cc2cc3c(cc2[nH]c1=O)OCCO3	4.2	32.2*	2.3	-5.2	0.0	-4.2	5.2
CCOC(=O)c1nnn(CC(=O)Nc2cc(F)ccc2F)c1C(=O)OCC	2.8	-3.7	nt	-2.1	nt	-2.8	nt
CC(=O)OCCNc1nc(-c2ccccc2)nc2ccccc12	4.9	-8.7	1.7	-17.2	0.2	-4.9	nt
Cc1ccc2nc(NC(=O)c3ccc4ncsc4c3)sc2c1	17.2	21.7*	1.4	-9.2	0.2	-17.2	-9.6
CN1CCN(C2=Nc3c(Cl)cc(Cl)c4cccc2c34)CC1	13.3	20.3*	-16.9	1.1	-0.3	-13.3	-0.5
COc1cc(OC)cc(C(=O)Nc2cccc(-c3ccc(N4CCOCC4)nn3)c2)c1	53.1	20.3*	-3.4	-9.1	1.3	-53.2	2.0
COc1ccc(C(=O)NN(C)c2nc(-c3ccccc3)nnc2C(F)(F)F)cc1	8.6	68.1*	nt	-1.0	nt	-8.6	0.1
c1ccc(CNc2nc(-c3cccs3)nc3ccccc23)cc1	18.2	16.8*	nt	-8.9	0.0	-18.2	2.3
CCn1c(=O)c(C(=O)Nc2ncccc2O)c(O)c2ccccc21	-6.1	25.7*	-11.3	-13.6	0.0	6.1	-0.8
COc1ccc(-c2cc(C(F)F)n3ncc(C(=O)Nc4cccc(S(=O)(=O)N5CCOCC5)c4)c3n2)cc1	31.4	33.3*	13.1	12.5	0.1	-31.4	1.7
SMILES	SR-BI HDL uptake	dFosB act-1	rRNA inh HTS	PvdQ inh	Xi reactivation	SR-BI uptake up	dFosB act-2
Cc1ccccc1Oc1ccc(-c2nc(N)nc(N)n2)cc1	-17.9	0.6	nt	-1.8	nt	nt	nt
Cn1c(SCC(=O)c2ccc3c(c2)NC(=O)CO3)nc2ccccc21	4.6	38.6*	-30.1	-15.7	0.0	-4.6	9.9
O=C(Nc1ccc2c(c1)OCCO2)C1c2ccccc2OCC(=O)N1Cc1ccc2c(c1)OCO2 (stereo not given)	nt	nt	-11.6	nt	0.0	nt	nt
COc1ccc(C)cc1NC(=O)Nc1ccc2c(c1)CCC2	49.1	23.4*	1.8	-4.9	0.0	-49.1	0.9
COCCCN(CC(=O)O)S(=O)(=O)c1ccccc1	-38.7	4.8	20.0	-6.8	0.0	38.7	nt
O=C1COc2ccc(C(=O)CSc3nnc(NCc4ccccc4)s3)cc2N1	nt	43.0*	-4.8	-18.0	0.0	nt	1.2
O=C(NCc1ccccn1)c1ccc2c(=O)n3nc(Nc4ccccc4)sc3nc2c1	5.1	26.8*	13.1	5.3	0.0	-5.1	3.9
Cc1ccc(NC(=O)CC2=NC(=O)C(CC(=O)Nc3ccccc3F)S2)cc1 (stereo not given)	nt	45.8*	-16.4	-9.2	-0.2	nt	3.9
CC(NC(=O)COC(=O)c1cc2ccccc2cc1O)c1ccccc1 (stereo not given)	-9.3	24.0*	5.7	1.3	-0.1	9.3	1.1
Cc1cc(C)c2sc(N(CCN(C)C)C(=O)c3ccc4ccccc4c3)nc2c1	27.9	38.9*	-8.2	-6.6	0.0	-27.9	5.8
Cc1nc(NC(=O)/C=C/c2ccccc2)sc1C(=O)Nc1ccccc1Cl	20.7	38.7*	nt	-3.8	nt	-20.7	3.2
COc1ccc(N2CCN(Cc3cc(=O)oc4ccc(Cl)cc34)CC2)cc1	1.1	-5.3	nt	-10.3	nt	-1.1	nt
S=c1nc(NCc2cccc(Cl)c2)c2ccccc2[nH]1	14.4	45.3*	-9.7	-11.4	0.0	-14.4	0.4
O=C(NNc1ncnc2sccc12)c1ccc(Cl)cc1	-2.7	0.4	-4.2	-15.4	0.1	2.7	nt
COc1ccccc1NC(=O)c1oc2ccccc2c1NC(=O)C1CC1	42.3	23.7*	-1.6	-12.9	0.0	-42.3	-0.1
Cc1cc(=O)n2c(C(=O)Nc3ccc(C)c(C)c3)c(C(=O)Nc3ccccc3)sc2n1	49.5	34.1*	4.4	-6.9	0.5	-49.5	0.8
O=C(CC1S/C(=N/N=C/c2c[nH]c3ccc(OCc4ccccc4)cc23)NC1=O)Nc1ccccc1 (stereo not given)	2.2	32.5*	nt	19.1	0.0	-2.2	4.1
Cc1cccc[n+]1CC(=O)Nc1ccc([N+](=O)[O-])cc1Cl	4.6	6.1	nt	-5.4	nt	-4.6	nt
